According to ChEMBL document CHEMBL3091366, “New 5-Aryl-1H-imidazoles display in vitro antitumor activity against apoptosis-resistant cancer models, including melanomas, through mitochondrial targeting” (J Med Chem, 2013):
pIC50: −log10 of the molar value. The source made the active and inactive calls. No cut-off for these calls is given here.

Experiments:
[1] = system: SK-MEL-28; assay: Effect on oxygen consumption in human SK-MEL-28 cells at 10 uM by oxygraphic analysis; format: functional, cell-based
Procedure, shortened: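 Compound added directly at 10 µM to the oxygraph chamber holding SKMEL-28 cells; ROUTINE respiration recorded by Clark-electrode high-resolution respirometry at 37 °C in phenol red-free DMEM with glucose 1 g/L and pyruvate 110 mg/L, with stirring.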

[2] = system: SK-MEL-28; assay: Induction of ROS production in human SK-MEL-28 cells at 5 uM by DCFH-DA staining-based flow cytometry; format: functional, cell-based; settings: TDE = time-dependent effect
Procedure, shortened: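 SKMEL-28 cells exposed to 5 µM over a time course, washed twice, stained 1 h at 37 °C with 20 µM DCFH-DA in phenol red-free RPMI, washed twice, trypsinized; ROS-driven probe oxidation read as fluorescence by flow cytometry. Run once in quadruplicate; mean ± SEM.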

[3] = system: SK-MEL-28; assay: Effect on mitochondrial morphology in human SK-MEL-28 cells at 5 uM after 24 hrs by MitoTracker Green FM-based fluorescence microscopic analysis; format: functional, cell-based
Procedure, shortened: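 SKMEL-28 cells seeded on glass coverslips 48 h before treatment at 5 µM (3 to 48 h); two washes, mitochondria stained with 100 nM MitoTracker Green FM in phenol red-free RPMI for 30 min, rinsed twice, viewed by fluorescence microscopy. Three coverslips per condition.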

[4] = system: MDA-MB-468; assay: Cytotoxicity against human MDA-MB-468 cells assessed as residual growth at 10 uM; format: functional
[5] = system: BT-549; assay: Cytotoxicity against human BT549 cells assessed as residual growth at 10 uM; format: functional
[6] = Cytotoxicity against human Hs578T cells assessed as residual growth at 10 uM; format: functional, Hs-578T
[7] = Cytotoxicity against human UO31 cells assessed as residual growth at 10 uM; format: functional, UO-31
[8] = system: SN12C; assay: Cytotoxicity against human SN12C cells assessed as residual growth at 10 uM; format: functional
[9] = system: 786-0; assay: Cytotoxicity against human 786-0 cells assessed as residual growth at 10 uM; format: functional
[10] = system: SK-OV-3; assay: Cytotoxicity against human SKOV3 cells assessed as residual growth at 10 uM; format: functional
[11] = Cytotoxicity against human NCI-ADR-RES cells assessed as residual growth at 10 uM; format: functional
[12] = Cytotoxicity against human OVCAR5 cells assessed as residual growth at 10 uM; format: functional, OVCAR-5
[13] = system: OVCAR-8; assay: Cytotoxicity against human OVCAR8 cells assessed as residual growth at 10 uM; format: functional
[14] = system: UACC-62; assay: Cytotoxicity against human UACC62 cells assessed as residual growth at 10 uM; format: functional
[15] = system: SK-MEL-5; assay: Cytotoxicity against human SK-MEL-5 cells assessed as residual growth at 10 uM; format: functional
[16] = system: M14; assay: Cytotoxicity against human M14 cells assessed as residual growth at 10 uM; format: functional
[17] = system: Malme-3M; assay: Cytotoxicity against human MALME-3M cells assessed as residual growth at 10 uM; format: functional
[18] = system: U-251; assay: Cytotoxicity against human U251 cells assessed as residual growth at 10 uM; format: functional
[19] = system: SNB-19; assay: Cytotoxicity against human SNB19 cells assessed as residual growth at 10 uM; format: functional
[20] = system: SF-539; assay: Cytotoxicity against human SF539 cells assessed as residual growth at 10 uM; format: functional
[21] = system: SF-268; assay: Cytotoxicity against human SF268 cells assessed as residual growth at 10 uM; format: functional
[22] = system: HCT-15; assay: Cytotoxicity against human HCT15 cells assessed as residual growth at 10 uM; format: functional
[23] = system: HCC 2998; assay: Cytotoxicity against human HCC2998 cells assessed as residual growth at 10 uM; format: functional
[24] = system: COLO 205; assay: Cytotoxicity against human COLO205 cells assessed as residual growth at 10 uM; format: functional
[25] = system: NCI-H522; assay: Cytotoxicity against human NCI-H522 cells assessed as residual growth at 10 uM; format: functional
[26] = system: NCI-H460; assay: Cytotoxicity against human NCI-H460 cells assessed as residual growth at 10 uM; format: functional
[27] = system: NCI-H23; assay: Cytotoxicity against human NCI-H23 cells assessed as residual growth at 10 uM; format: functional
[28] = system: NCI-H226; assay: Cytotoxicity against human NCI-H226 cells assessed as residual growth at 10 uM; format: functional
[29] = system: HOP-92; assay: Cytotoxicity against human HOP92 cells assessed as residual growth at 10 uM; format: functional
[30] = Cytotoxicity against human EKVX cells assessed as residual growth at 10 uM; format: functional
[31] = system: A549; assay: Cytotoxicity against human A549 cells assessed as residual growth at 10 uM; format: functional
[32] = system: K562; assay: Cytotoxicity against human K562 cells assessed as residual growth at 10 uM; format: functional
[33] = system: CCRF-CEM; assay: Cytotoxicity against human CCRF-CEM cells assessed as residual growth at 10 uM; format: functional
[34] = system: SK-MEL-28; assay: Induction of apoptosis in apoptotic-resistant human SK-MEL-28 cells at 5 uM after 24 to 72 hrs by TUNEL staining-based flow cytometry; format: functional, cell-based
Procedure, shortened: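 SKMEL-28 cells treated with 5 µM for 24, 48 and 72 h; apoptosis by TUNEL plus propidium iodide staining (APO-Direct kit) read by flow cytometry. Kit negative/positive controls, plus PC-3 cells untreated or given 1 µM narciclasine 72 h as internal controls. Quadruplicate (kit controls singlet); mean ± SEM.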

[35] = system: SK-MEL-28; assay: Cell cycle arrest in apoptotic-resistant human SK-MEL-28 cells at 5 uM after 24 to 72 hrs by double propidium iodide staining-based flow cytometry; format: functional
Procedure, shortened: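 SK-MEL-28 cells exposed to 5 µM for 24, 48 and 72 h. Cell cycle was read by flow cytometry with propidium iodide plus TUNEL double staining (APO-Direct kit), in quadruplicate. Videomicroscopy photographed each field every 4 min over 72 h. Global growth is cells at a time point divided by cells at time 0; the treated/control ratio gives GGR. Cell death was judged from morphology. Run twice, in triplicate and in quadruplicate.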

[36] = Cytotoxicity against HLF cells assessed as growth inhibition after 72 hrs by MTT-based colorimetric assay; format: cell-based; settings: Homo sapiens
Procedure, shortened: (§1)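 MTT colorimetric assay, 72 h exposure to the fumarate salt. Read-out is reduction of MTT to formazan by living cells. IC50 is the concentration that reduces the whole cell population by 50%. Six replicates per condition. Where compounds were not tested on every line, apoptosis-sensitive lines were PC3, MCF-7, LoVo and B16F10, and apoptosis-resistant lines were U373, T98G, A549 and SK-MEL-28.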

[37] = system: B16-F10; assay: Cytotoxicity against apoptotic-sensitive mouse B16F10 cells assessed as growth inhibition after 72 hrs by MTT-based colorimetric assay; format: functional, cell-based; settings: B16-F10, 72 h; procedure, shortened: as §1
[38] = Cytotoxicity against apoptotic-resistant human U373 cells assessed as growth inhibition after 72 hrs by MTT-based colorimetric assay; format: functional, cell-based, U-373MG ATCC; settings: Homo sapiens, U373 MG, 72 h; procedure, shortened: as §1

Structure (SMILES): C=CCCCCOc1ccccc1-c1cnc(OCCCCC=C)n1C
- Activity [1]: inactive
- Activity [2]: tde
- Activity [3]: inactive
- Activity [4]: 25.48%
- Activity [5]: 96.77%
- Activity [6]: 66.38%
- Activity [7]: 69.27%
- Activity [8]: 91.09%
- Activity [9]: 106.84%
- Activity [10]: 74.99%
- Activity [11]: 30.38%
- Activity [12]: 95.17%
- Activity [13]: 83.91%
- Activity [14]: 55.73%
- Activity [15]: 83.67%
- Activity [16]: 72.63%
- Activity [17]: 62.83%
- Activity [18]: 68.59%
- Activity [19]: 91.08%
- Activity [20]: 81.04%
- Activity [21]: 79.65%
- Activity [22]: 52.21%
- Activity [23]: 61.08%
- Activity [24]: 46.04%
- Activity [25]: 12.63%
- Activity [26]: 55.6%
- Activity [27]: 76.02%
- Activity [28]: 92.21%
- Activity [29]: 75.18%
- Activity [30]: 85.23%
- Activity [31]: 50.25%
- Activity [32]: 30.53%
- Activity [33]: 80.85%
- Activity [34]: inactive
- Activity [35]: inactive
- pIC50 [36]: 4.66
- pIC50 [37]: 5.15
- pIC50 [38]: 5.15
